Source: ChEMBL document CHEMBL1128733 (J Med Chem, 1995)

Experiments:
Histamine H3 receptor [1] = target: T1, Histamine H3 receptor (Cavia porcellus, UniProt Q9JI35); test: Tested in vitro for antagonist activity against H3 receptor of guinea pig jejunum.; assay type: functional, tissue-based; conditions: read-out: pA2 (converted)
In short: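 Isolated guinea pig jejunum segments were electrically stimulated, giving twitches from endogenous acetylcholine release. Antagonism was tested against cumulative (R)-α-methylhistamine concentration–response curves, using at least three antagonist concentrations. pA2 was the negative log of the Schild plot abscissal intercept. Tissues came from at least four animals, tested in triplicate; Student's t-test, p < 0.05.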

Histamine H2 receptor [2] = target: T2, Histamine H2 receptor (Homo sapiens, UniProt P25021); test: Binding affinity against human H2 receptor by the displacement of [125I]iodoaminopotentidine bound to membranes of CHO cells.; assay type: cell membranes
In short: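 Displacement of [125I]iodoaminopotentidine from membranes of CHO cells expressing human H2 receptors. At least three independent experiments, each performed in triplicate.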

Histamine H1 receptor [3] = target: T3, Histamine H1 receptor (Cavia porcellus, UniProt P31389); test: Binding affinity for H1 receptor of guinea pig by the displacement of [3H]mepyramine, bound to membranes of CHO cells; assay type: cell membranes
In short: (§1)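 Displacement of [3H]mepyramine from membranes of CHO cells expressing guinea pig H1 receptors. At least three independent experiments, each performed in triplicate.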

[4] = target: Histamine H3 receptor (Cavia porcellus) (UniProt Q9JI35); conditions: Ileum
Histamine H3 receptor [5] = target: T1, Histamine H3 receptor; test: pD2 values against H3 receptor of guinea pig jejunum were determined.; assay type: tissue-based
In short: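 Isolated guinea pig jejunum segments, electrically stimulated so that endogenous acetylcholine release evokes contractile twitches. Cumulative concentrations of the compound were added, and the concentration-dependent inhibition of the evoked twitches gave a concentration–response curve. Tissue from at least four animals was used, each tested in triplicate. Student's t-test, with p < 0.05 taken as significant.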

Histamine H3 receptor [6] = target: T1, Histamine H3 receptor; test: pA2 values against H3 receptor of guinea pig ileum were determined.; assay type: tissue-based; conditions: read-out: pA2 (converted)
Histamine H1 receptor [7] = target: T3, Histamine H1 receptor; test: Binding affinity against H1 receptor of guinea pig by the displacement of [3H]mepyramine, bound to membranes of CHO cells; assay type: cell membranes; in short: as §1
Histamine H2 receptor [8] = target: T2, Histamine H2 receptor; test: Binding affinity against human H2 receptor by the displacement of [125I]iodoaminopotentidine, bound to membranes of CHO cells.; assay type: cell membranes
[9] = target: Histamine H3 receptor (Cavia porcellus) (UniProt Q9JI35); conditions: Jejunum

T2 sequence (P25021 whole entry): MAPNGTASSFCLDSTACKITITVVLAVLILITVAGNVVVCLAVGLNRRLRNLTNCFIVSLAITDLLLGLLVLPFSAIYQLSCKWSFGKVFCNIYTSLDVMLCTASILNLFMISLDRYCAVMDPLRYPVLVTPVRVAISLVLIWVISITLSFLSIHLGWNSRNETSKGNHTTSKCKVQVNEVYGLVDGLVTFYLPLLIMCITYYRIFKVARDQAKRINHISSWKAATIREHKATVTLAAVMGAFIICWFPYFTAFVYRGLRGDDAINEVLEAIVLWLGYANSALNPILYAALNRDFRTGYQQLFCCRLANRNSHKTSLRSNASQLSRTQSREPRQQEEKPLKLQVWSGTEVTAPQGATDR
T1 sequence (Q9JI35 whole entry): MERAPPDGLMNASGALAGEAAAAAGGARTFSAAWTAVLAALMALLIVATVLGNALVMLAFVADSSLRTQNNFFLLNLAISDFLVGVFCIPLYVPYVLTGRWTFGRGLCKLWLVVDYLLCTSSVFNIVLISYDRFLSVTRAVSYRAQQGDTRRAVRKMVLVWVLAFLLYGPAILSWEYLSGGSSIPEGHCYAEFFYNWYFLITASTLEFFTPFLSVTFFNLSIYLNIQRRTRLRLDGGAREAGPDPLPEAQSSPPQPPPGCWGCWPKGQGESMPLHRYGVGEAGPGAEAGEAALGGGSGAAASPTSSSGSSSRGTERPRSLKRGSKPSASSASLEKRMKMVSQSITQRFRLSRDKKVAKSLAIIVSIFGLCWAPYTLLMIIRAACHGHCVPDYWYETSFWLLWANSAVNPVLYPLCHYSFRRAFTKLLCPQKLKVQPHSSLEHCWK
T3 sequence (P31389 whole entry): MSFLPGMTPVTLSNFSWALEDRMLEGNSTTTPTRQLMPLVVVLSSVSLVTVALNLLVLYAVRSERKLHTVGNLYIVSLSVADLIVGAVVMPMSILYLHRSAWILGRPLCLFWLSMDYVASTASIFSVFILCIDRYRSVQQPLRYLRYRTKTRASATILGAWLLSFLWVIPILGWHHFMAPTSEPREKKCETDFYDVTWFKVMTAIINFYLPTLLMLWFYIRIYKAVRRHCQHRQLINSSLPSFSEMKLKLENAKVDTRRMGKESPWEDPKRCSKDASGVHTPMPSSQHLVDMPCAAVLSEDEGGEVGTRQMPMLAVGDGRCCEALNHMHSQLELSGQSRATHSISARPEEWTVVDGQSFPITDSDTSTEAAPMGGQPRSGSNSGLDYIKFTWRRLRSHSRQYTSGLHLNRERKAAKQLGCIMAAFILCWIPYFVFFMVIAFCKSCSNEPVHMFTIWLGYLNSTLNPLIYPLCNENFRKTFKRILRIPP
Histamine H3 receptor (Cavia porcellus), sequence (Q9JI35 whole entry): as the sequence (Q9JI35 whole entry) above

Structure (SMILES)	Kb (Histamine H3 receptor [1])	Ki (Histamine H1 receptor [7])	Ki (Histamine H2 receptor [8])	further results
N=C(N)SCCc1c[nH]cn1				pD2 [4]: 8.1
C[C@@H](N)Cc1c[nH]cn1				pD2 (Histamine H3 receptor [5]): 7.8
N=C(N)SCCCc1c[nH]cn1				Kb (Histamine H3 receptor [6]): 0.01 µM
NCCc1c[nH]cn1				pD2 [9]: 6.2
NCCCc1c[nH]cn1 [HOMOHISTAMINE]	1.26 µM	> 1000 µM	> 1000 µM	
NCc1c[nH]cn1	> 1000 µM	> 1000 µM	> 1000 µM	

More lines, main results first:

Kb (Histamine H3 receptor [1])	Ki (Histamine H1 receptor [7])	Ki (Histamine H2 receptor [8])	Structure (SMILES)	further results
0.02 µM			NCCCCc1c[nH]cn1 [IMBUTAMINE]	Ki (Histamine H2 receptor [2]): 794 µM; Ki (Histamine H1 receptor [3]): 398 µM
1 µM	2.51 µM	31.6 µM	NCCCCCCCCc1cnc[nH]1	
0.0158 µM	126 µM	200 µM	NCCCCCCc1cnc[nH]1	
1 µM	0.631 µM	20 µM	NCCCCCCCCCCc1c[nH]cn1	
0.00398 µM	126 µM	251 µM	NCCCCCc1c[nH]cn1 [IMPENTAMINE]	
